# STAT3 blocker = inhibitors of IL-6 induced STAT3 signaling; U3A cells, IL-6 STAT3-luciferase reporter, luminescence; host cell line lacks STAT1; inhibition, % at 5.5 µM; 190,000 compounds, 0.89% hits; AID 862;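 active = inhibition above the mean inhibition across all screened compounds plus 3 SD, cut at about 44% in these data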;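 also: 0% = DMSO only wells and 100% = 100 µM nifuroxazide control wells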
# STAT3 act-1 = STAT3 signaling activation. U3A cells, IL-6 STAT3-luciferase reporter, luminescence; 100% = signal with IL-6 EC80 alone. activation (% of control), % at 5.6 µM. 190,000 compounds, 0.91% hits;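 active = activation above the screen-wide mean of compound activation plus 3 SD, cut at about 130% in these data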;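 also: 0% = background luminescence of wells with medium and substrate only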
#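 Material: STAT3-luciferase reporter U3A cells. Controls: IL-6-treated wells, 100% activation. Read-out: % activation versus median of IL-6-stimulated wells. Probe or stimulus: IL-6 stimulus at 33 ng/mL final. Timing: compound 1 h, then IL-6 6 h at 37 °C. Signal: reporter luminescence signal.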
# PPC-1+TRAIL kill = kills PPC-1 cancer cells in the presence of TRAIL; PPC-1 cells + TRAIL, ATPLite viability luminescence; cell killing (% activity), % at 4 µM or 5 µM; 220,000 compounds, 0.41% hits;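 active = cell killing above 50% in the first pass at 4 µM, then a duplicate retest at 5 µM averaging 50% or more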;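 also: plate controls were cells with TRAIL plus DMSO for no effect and medium-only wells lacking cells for full effect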
# STAT1 blocker = inhibitors of IFN-gamma induced STAT1 signaling | AID 920 | inhibition, % at 5.5 µM | NIH 3T3 STAT1-luciferase reporter, luminescence | 200,000 compounds, 0.35% hits;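 active = inhibition above a set limit, the mean inhibition across all tested compounds plus 3 SD, cut at about 34% in these data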;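 also: 0% = IFN-gamma with DMSO and 100% = IFN-gamma with 300 µM nifuroxazide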
# HSP90 refold inh = HSP90 refolding inhibition in rabbit reticulocyte lysate. inhibition, % at 5.6 µM. 290,000 compounds, 0.91% hits. luciferase refolding luminescence, 3 h. AID 1789;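 active = inhibition above the screen-wide mean plus 3 SD, computed separately per campaign, cut at about 16% in these data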;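 also: 0% = DMSO wells and 100% = 60 µM geldanamycin wells; inhibitors lower the luminescence because luciferase stays unfolded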
# TRAIL sens C8 = caspase-8 TRAIL sensitization | NB7+C8 cells + TRAIL, ATPlite viability luminescence | inhibition (viability loss, TRAIL sensitization), % at 10 µM | 360,000 compounds, 1% hits | AID 624354;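 active = compounds causing at least 50% loss of cell viability in the single-dose screen, relative to plate controls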
# STAT3 act-2 = STAT3 activation, confirmation assay; shares compounds with STAT3 act-1; potentiation (% of control), % at 5.7 µM; U3A STAT3-luciferase reporter, IL-6 potentiation, luminescence; U3A cells lack STAT1; 100 means same as IL-6 alone; 1,200 compounds, 64% hits; AID 1267;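 active = percent activation of the STAT3 luciferase reporter above a set limit taken from the earlier primary screen, cut at about 130% in these data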;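 also: 0% = background signal of medium plus substrate and 100% = median of IL-6 with DMSO wells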
# NFkB act STAT3ct = NF-kappaB activation in STAT3 activator counter-screen; shares compounds with STAT3 act-1; human cells, NF-kappaB reporter activation; activation (% of control), % at 5.7 µM; 1,200 compounds, 11% hits; AID 1309; in the data active = activation above about 120%;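 also: reporter induced by TNF-alpha stimulation; 100% = median of stimulated DMSO wells and 0% = no signal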
# STAT1 act = counter-screen for STAT3 activators: STAT1 activation | shares compounds with STAT3 act-1 | NIH 3T3 STAT1-luciferase reporter, IFN-gamma, luminescence | activation (% of control), % at 5.7 µM | 1,200 compounds, 13% hits | AID 1318;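 active = activation above the solvent-only control well mean plus 3 SD, set per screening run, cut at about 120% in these data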;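 also: 100% = IFN-gamma with DMSO median signal so 100% means no change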
# An asterisk follows results filed as active; · = no result shown. In the library only some 2.3% were active in any assay of this set; here they are far more common.
SMILES,STAT3 blocker,STAT3 act-1,PPC-1+TRAIL kill,STAT1 blocker,HSP90 refold inh,TRAIL sens C8,STAT3 act-2,NFkB act STAT3ct,STAT1 act
O=C(COc1ccccc1CNCc1ccccc1)Nc1ccccc1,-51.0,142.7*,6.5,-6.4,0.2,8.4,122.5,110.6,105.3
O=C(Nc1nc2ccccc2s1)c1ccc2c(c1)S(=O)(=O)c1ccccc1C2=O,-37.8,139.8*,-5.2,-4.5,0.2,·,131.8,100.7,96.2
CCOc1nc(NCCC2=CCCCC2)nc(N2CCOCC2)n1,6.4,98.2,23.4,6.6,1.9,5.8,·,·,·
COc1ccccc1C(=O)NNC(=O)C(=O)NC(C)(C)C,-48.2,143.3*,11.6,-1.8,-0.6,-3.9,144.3*,95.6,96.9
COc1ccc(NC(=O)N2CCn3c2nc2ccccc23)cc1,-59.1,151.1*,27.5,-2.9,-5.4,-10.6,136.9*,105.2,98.0
Cc1ccc(OCC(=O)N2CCN(S(=O)(=O)c3ccc4c(c3)OCCO4)CC2)c(C)c1,·,·,·,·,·,-4.7,·,·,·
Cc1ccc(NC(=O)CN(C)CC(=O)Nc2ccccc2C(=O)Nc2ccccc2)cc1,-48.7,147.4*,6.2,10.8,3.0,-22.7,122.8,103.2,104.4
CC(=O)c1c(C)[nH]c(C(=O)Nc2ccc(Cl)cc2)c1C,·,·,·,·,-5.0,-6.1,·,·,·
O=C1NC2CCc3nc4ccccc4c(=O)n3C2=Nc2ccccc21 (centres undefined),·,·,17.0,-4.5,-3.3,-6.4,·,·,·
Cc1ccc(C(=O)Nc2cc(Cl)ccc2OC(=O)c2ccc(C)cc2)cc1,-44.6,140.5*,3.6,5.0,-3.6,·,122.6,118.7,92.8
C=CCN(C(C(=O)OC)C(C)C)S(=O)(=O)CCNCc1ccccc1 (centres undefined),·,·,·,·,·,-7.5,·,·,·
O=C(CSc1nnc(NC(=O)c2cccc(F)c2)s1)NCC1CCCO1 (centres undefined),·,·,·,·,-2.7,35.6,·,·,·
CCS(=O)(=O)Nc1ccc(C2=NN(C(=O)c3ccco3)C(c3ccc(C)cc3)C2)cc1 (centres undefined),31.7,81.9,6.1,8.0,3.2,-7.6,·,·,·
CC(C)(C)C(=O)N1CCN(c2ccc([N+](=O)[O-])cc2-n2cccc2)CC1,·,·,-3.3,·,-1.3,-2.7,·,·,·
O=C(NCCC(=O)N1CCN(c2ncccn2)CC1)c1ccccc1,-41.7,139.5*,20.0,-12.1,-1.0,-4.0,101.7,104.6,99.3
Cc1ccccc1C1c2[nH]c3ccccc3c2CCN1C(=O)c1ccc(=O)n(C)n1 (centres undefined),-65.5,162.9*,22.7,9.6,-0.1,-1.0,168.8*,103.3,97.6
Cc1coc2cc3oc(=O)c(CCC(=O)NCC(=O)O)c(C)c3cc12,·,·,·,·,-0.8,-1.6,·,·,·
OC(c1ccccc1)(c1ccccc1)C1CCN(CCCOc2cccc(OC(F)(F)F)c2)CC1,·,·,·,·,·,4.0,·,·,·
COc1cccc(NC(C)(C)c2nnnn2-c2c(C)cccc2C)c1,·,·,19.0,·,1.8,5.2,·,·,·
Cn1ncc(Br)c1C(=O)Nc1c(F)c(F)cc(F)c1F,-42.5,138.6*,16.6,-40.9,-1.0,6.6,136.9*,114.9,148.4*
COc1ccc(CNc2ncnc3cc(OC)c(OC)cc23)cc1,-1.0,105.7,-6.0,7.7,-1.7,0.6,·,·,·
CCN(CC)c1ccc(NC(=O)c2cc(Cl)ccc2OC)cc1,-62.5,162.2*,6.0,5.1,-3.4,12.7,150.7*,112.1,99.4
COc1cc2cc(/C=C/C(=O)c3ccco3)c(Cl)nc2cc1OC,-45.5,138.9*,15.4,1.5,0.9,-2.6,110.7,109.4,94.9
O=C(Cn1c(C(F)(F)F)nc2ccccc21)OCC(=O)c1c[nH]c2ccccc12,-44.0,137.6*,0.1,6.3,2.6,-5.9,111.7,97.5,93.4
CSc1nc(/C=C2\C=Nc3ccccc32)c(O)n1C,-54.9,146.5*,23.4,0.4,-3.4,7.4,155.5*,111.2,103.3
SMILES,STAT3 blocker,STAT3 act-1,PPC-1+TRAIL kill,STAT1 blocker,HSP90 refold inh,TRAIL sens C8,STAT3 act-2,NFkB act STAT3ct,STAT1 act
CCOC(=O)C1CCN(c2nc(-c3ccc(Br)cc3)nc3ccccc23)CC1,-39.8,142.5*,12.4,4.6,-3.0,11.4,137.4*,97.9,88.8
CC/C=C\C/C=C\C/C=C\CCCCCCCC(=O)O,·,·,·,·,·,-0.6,·,·,·
COc1ccccc1C(=O)NNC(=O)c1ccc(NC(=O)C(C)C)cc1,-52.3,148.5*,15.2,-8.8,0.3,-7.9,153.3*,102.9,102.5
O=C(COC(=O)c1ccc(F)cc1F)NCCNC(=O)COC(=O)c1ccc(F)cc1F,·,·,·,·,4.2,-17.9,·,·,·
COc1ccc(NC(=S)N2CCC(N(C)CCN3CCOCC3)CC2)cc1,0.6,97.5,12.8,7.2,5.8,6.7,·,·,·
Cc1cnc(C)c(N2CCN(Cc3cn(C)nc3-c3cccc(Cl)c3)CC2)n1,9.1,97.1,1.4,3.7,6.2,-6.9,·,·,·
O=c1oc2ccccc2c(Nc2cc3ccccc3cc2O)c1[N+](=O)[O-],-45.1,140.7*,30.2,-7.7,11.6,-5.1,170.7*,111.9,116.6
O=C(Oc1cccc(NC(=O)c2ccco2)c1)c1cccc(S(=O)(=O)N2CCCCC2)c1,-8.0,104.0,6.1,-5.5,-0.3,-10.9,·,·,·
CC(=O)Nc1cccc(NC(=O)CSc2ccc(-c3cccnc3)nn2)c1,-51.1,140.4*,-4.4,-5.3,-1.6,-8.5,114.5,98.5,106.0
CCCc1cc2c(=O)c(-c3ccc4c(c3)OCCO4)coc2cc1OS(C)(=O)=O,-11.2,107.2,-6.5,-20.4,-4.6,27.8,·,·,·
COC(=O)c1[nH]c2cc(C)ccc2c1NC(=O)CN1CCCc2ccccc21,-55.1,156.3*,-16.8,-6.5,1.1,6.0,142.8*,113.1,137.0*
CCOC(=O)C1CCN(CC(=O)Nc2c(C(=O)OC)[nH]c3ccccc23)CC1,20.5,89.7,-20.0,9.9,0.2,·,·,·,·
C(=N\Nc1ncnc2sc3c(c12)CCC3)/c1cccs1,-58.8,152.0*,30.3,8.4,-0.4,46.7,141.9*,110.2,95.4
Cc1csc2nc(CSc3nc4ccccc4o3)cn12,10.3,93.9,10.9,-21.3,0.9,0.8,·,·,·
COc1ccccc1NC(=O)c1ccc(Br)o1,9.3,95.2,8.6,-2.7,0.7,-2.9,·,·,·
CC(=O)Nc1ccc(/C=C/c2ccc3cccc([N+](=O)[O-])c3n2)cc1,·,·,-7.9,·,0.2,-3.6,·,·,·

# Compound activity as filed in PubChem.
